# Source: PubChem (The Scripps Research Institute Molecular Screening Center)
# CHO-K1 Ca PAM – M1 PAM counterscreen hit in parental CHO-K1 cells. ATP EC20, Fluo-8 calcium fluorescence; 0% at ATP EC20, 100% at ATP max. activation, % at 3 µM. 0.02% of 360,000 active;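 active means activation above the run cutoff, the mean activation of all test compounds plus 3 SD, cut at about 40% in these data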;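 further: peak over basal fluorescence ratio in a 140 s read after ATP addition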
# OX1R antag-1 – antagonists of human orexin 1 receptor (OX1R) | O43613 | OX1R-expressing cells, FRET antagonist read-out | inhibition, % at 6.6 µM | 1.8% of 330,000 active; in the data active means inhibition mostly above about 38%, no sharp cut-off; inactive means mostly below about 40%;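 further: 0% = agonist challenge alone and 100% = reference antagonist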
# Target sequence (O43613 whole entry, looked up): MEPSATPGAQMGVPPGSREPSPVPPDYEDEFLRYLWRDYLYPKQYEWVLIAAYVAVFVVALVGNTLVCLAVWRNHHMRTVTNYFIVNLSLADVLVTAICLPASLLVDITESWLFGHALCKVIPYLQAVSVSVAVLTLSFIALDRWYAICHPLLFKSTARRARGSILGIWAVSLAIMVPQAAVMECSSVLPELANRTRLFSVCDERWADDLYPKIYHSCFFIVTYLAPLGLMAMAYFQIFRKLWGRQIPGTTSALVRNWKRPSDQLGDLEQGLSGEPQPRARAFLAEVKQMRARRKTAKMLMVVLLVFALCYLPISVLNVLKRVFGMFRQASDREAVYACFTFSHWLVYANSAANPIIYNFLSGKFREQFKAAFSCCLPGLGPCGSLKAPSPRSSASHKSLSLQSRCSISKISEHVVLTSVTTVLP
# CHO parental Ca – counter-screen: ATP calcium response change in parental CHO cells; 0.63% of 330,000 active; inhibition, % at 5.6 µM; AID 463079; parental CHO-K1, ATP-induced calcium, Fluo-8 fluorescence;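 active means inhibition above that plate's mean sample inhibition plus 3 SD, cut at about 26% in these data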;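 further: 0% = ATP-challenged DMSO wells and 100% = DMSO wells without ATP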
#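 Material: Parental CHO cells | Reagent: ATP | Compound dosing: Single nominal dose of 5.6 µM per compound | Detection: Intracellular calcium via Fluo-8 no-wash fluorescent dye | Read-out: % inhibition of ATP-induced calcium mobilization | Benchmarks: Low control ATP plus DMSO, high control DMSO only | Replicates: Singlicate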
# OX1R antag-2 – blocks the human orexin 1 receptor | O43613 | CHO/OX1R cells, Fluo-8 calcium fluorescence, orexin A | inhibition, % at 5 µM | 0.43% of 330,000 active | AID 434989;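 active means inhibition above its plate's threshold, mean inhibition of all tested compounds on the plate plus 3 SD, cut at about 37% in these data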;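 further: 0% = orexin A challenge wells and 100% = SB-334867-A antagonist wells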
# M1 ag parental – M1 agonist counterscreen hit in parental CHO-K1 cells. Fluo-8 calcium fluorescence; scaled to maximal ATP response, vehicle zero. AID 602248. activation, % at 3 µM. 0.48% of 360,000 active; in the data active means activation above about 15%;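 further: untransfected CHO-K1 host cells lacking M1 receptor as counterscreen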
# CHO-K1 Ca antag – nonselective inhibitor or artifact in parental CHO-K1 cells; ATP-induced calcium, Fluo-8 fluorescence; AID 602250; inhibition, % at 3 µM; 0.6% of 360,000 active;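 active means inhibition above a per-plate cutoff, the plate's mean sample inhibition plus 3 SD, cut at about 24% in these data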;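 further: 0% = DMSO plus EC80 ATP and 100% = DMSO alone without ATP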
# OX1R Fluo8 conf – OX1R (human) antagonism, confirmed. shares compounds with OX1R antag-2. CHO/OX1R cells, orexin A calcium Fluo-8 fluorescence. inhibition, % at 5 µM. 38% of 1,100 active. AID 492963; in the data active means inhibition above about 29%;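 further: 0% = agonist challenge alone and 100% = reference antagonist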
# CHO Ca counter – signal in parental CHO cells, OX1R antagonist counter-screen | shares compounds with OX1R antag-2 | parental CHO-K1, ATP-induced calcium, Fluo-8 fluorescence | inhibition, % at 5.6 µM | 9.3% of 1,100 active;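 active means inhibition above a per-plate limit, the mean inhibition of that plate's test compounds plus 3 SD, cut at about 25% in these data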;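 further: 0% = ATP challenge with DMSO and 100% = DMSO without ATP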
# OX1R HTRF confirm – OX1R (human) antagonism, HTRF confirmed. 49% of 1,800 active. AID 492964. inhibition, % at 6.6 µM. shares compounds with OX1R antag-1. OX1R-expressing cells, HTRF antagonist assay; in the data active means inhibition above about 55%;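 further: CHO cells expressing OX1R stimulated with orexin A at about EC80; 0% = agonist challenge alone and 100% = reference antagonist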
# CHO-K1 HTRF cnt – signal in parental CHO-K1 cells, OX1R antagonist counter-screen | inhibition, % at 6.6 µM | shares compounds with OX1R antag-1 | HTRF counterscreen | 48% of 1,800 active; in the data active means inhibition above about 17%;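 further: 0% = agonist challenge with vehicle and 100% = vehicle alone without agonist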
# Numbers without * were called inactive; nt = no result shown. Compounds with a hit are over-represented: about 2.9% of the library has one in this group of screens.
SMILES,CHO-K1 Ca PAM,OX1R antag-1,CHO parental Ca,OX1R antag-2,M1 ag parental,CHO-K1 Ca antag,OX1R Fluo8 conf,CHO Ca counter,OX1R HTRF confirm,CHO-K1 HTRF cnt
Cc1ccc(N(CC(=O)NCCc2ccccc2)S(=O)(=O)c2c(C)noc2C)cc1,-11,85*,-26,70*,0,-13,44*,-31,82*,-23
CCOCCCNC(=S)N1CCN(Cc2ccc3c(c2)OCO3)CC1,-17,14,8,-16,0,3,nt,nt,nt,nt
COc1cccc(NC(=O)CN2C(=O)C(c3ccc(C)cc3)=NC23CCCCCC3)c1,5,75*,-28,41*,0,4,47*,0,87*,3
CCc1ccccc1OCC(=O)Nc1cc(S(=O)(=O)N2CCOCC2)ccc1N1CCCCC1,1,nt,nt,nt,0,-3,nt,nt,nt,nt
S=c1[nH]nc(-c2cc(-c3ccccc3)n[nH]2)n1/N=C/c1cccs1,-4,88*,-9,53*,0,2,27,3,62*,4
Cc1ccc(C(=O)Nc2ccc3ccccc3n2)cc1,-26,21,-9,-27,0,9,nt,nt,nt,nt
CCCn1nnc(NC(=S)NC(=O)/C=C/c2ccco2)n1,18,5,-13,-13,1,-11,nt,nt,nt,nt
CC(C)=CCc1cc([C@@H]2COc3c(ccc4c3C=CC(C)(C)O4)C2)c(O)cc1O,19,3,-9,-7,1,1,nt,nt,nt,nt
Cc1ccc(C2CC(=O)c3cnc(N4CCN(c5ccccc5)CC4)nc3C2)cc1 (stereo not drawn),18,18,4,-11,2,-3,nt,nt,nt,nt
Cc1c(C(=O)OCC(=O)NCCN2C(=O)CSC2=O)oc2c1ccc1ccccc12,-3,77*,-5,22,2,-1,33*,-8,88*,11
CN(CC(=O)Nc1ccccc1Cl)C(=O)CN1C(=O)C2CC=CCC2C1=O (stereo not drawn),5,6,-4,3,0,-3,nt,nt,nt,nt
Cc1cc(C(=O)COC(=O)c2ccc(O)cc2O)c(C)n1-c1ccccc1,-12,2,8,33,3,-10,5,8,nt,nt
O=C(CCCOc1ccccc1)Nc1nc2ccccc2[nH]1,1,24,-8,-16,0,-3,nt,nt,nt,nt
COc1ccc(C(=O)C2CCN(C(=S)NCCc3ccccc3)CC2)cc1,23,-3,-7,-32,6,-19,nt,nt,nt,nt
COc1ccc(CNCc2cccc(Oc3ccccc3)c2)cc1,-8,18,-25,-22,10,-5,nt,nt,nt,nt
Cc1nc2ccccc2nc(C)c1=NOCc1cccc(Cl)c1,11,11,1,-16,0,0,nt,nt,nt,nt
CCOc1ccccc1-c1nc(-c2ccc(NC(=O)c3ccc(Br)o3)cc2)no1,nt,69*,-4,35,nt,nt,17,-3,79*,18*
CCC(CC)c1nnc(NC(=O)c2cc(-c3ccccc3)nc3ccccc23)s1,-5,25,-23,-27,0,-2,nt,nt,nt,nt
Cc1ccc(-c2ccc(/C=N\NC(=O)C3C(=O)NCC3c3ccccc3)o2)cc1Cl (stereo not drawn),12,69*,-5,29,0,-6,48*,5,61*,11
Fc1cccc(Nc2nc3ccccc3n3cnnc23)c1,-20,53*,0,36,1,-7,37*,0,86*,6
NC(=O)[C@@H]1CCCN1Cc1c(C(=O)N2CCc3ccccc3C2)nc2ccc(Cl)cn12,5,16,-17,-19,1,-8,nt,nt,nt,nt
O=S(=O)(NC1CCCCC1)c1cccc2nsnc12,-18,16,-11,-10,0,6,nt,nt,nt,nt
Cc1cc(NC(=O)CSc2nc(-c3cccs3)nc3ccccc23)no1,1,62*,0,45*,0,-13,16,-16,82*,-5
O=C1NCC(c2ccccc2)C1C(=O)N/N=C\c1ccc(-c2cccc(Cl)c2Cl)o1 (stereo not drawn),5,101*,-6,87*,0,-4,69*,2,87*,0
CCN(c1ccccc1)S(=O)(=O)c1ccc(Cl)c(C(=O)NCC2CCCO2)c1 (stereo not drawn),23,9,2,-38,2,-15,nt,nt,nt,nt
SMILES,CHO-K1 Ca PAM,OX1R antag-1,CHO parental Ca,OX1R antag-2,M1 ag parental,CHO-K1 Ca antag,OX1R Fluo8 conf,CHO Ca counter,OX1R HTRF confirm,CHO-K1 HTRF cnt
Cc1nc2ccc(NS(=O)(=O)c3ccc(F)c(F)c3)cc2s1,-6,18,3,20,11,0,nt,nt,nt,nt
O=C(OCc1cccc(C(F)(F)F)c1)c1ccc[nH]c1=O,17,6,-5,-13,5,-11,nt,nt,nt,nt
CN(C)/C=C/C1=C([N+](=O)[O-])C(c2cccc([N+](=O)[O-])c2)NC(=O)N1 (stereo not drawn),12,88*,-8,36,0,-6,0,1,37,29*
Cc1nc2ccc(NC(=O)c3oc4ccc(F)cc4c3C)cc2s1,-14,100*,-9,72*,0,2,59*,-11,93*,13
O=C(Nc1nccs1)C1CCCN1S(=O)(=O)c1ccc(F)cc1 (stereo not drawn),8,75*,-20,44*,0,-6,8,-5,31,-5
COc1cc(/C=N/NC(=O)CCn2c3ccccc3c3ccccc32)ccc1O,9,54*,8,75*,2,1,37*,3,83*,-15
O=S(=O)(CCOc1ccccc1)c1nc2ccccc2[nH]1,0,86*,-17,33,0,0,15,-2,54,-1
O=C(Nc1nnc([C@H]2C[C@H](O)[C@@H](CO)O2)s1)NC1CCCCC1,11,nt,nt,nt,0,-9,nt,nt,nt,nt
Cc1cc(C)c2nc(NC(=O)CN3C(=O)NC4(CCCC4)C3=O)sc2c1,-8,69*,-12,30,1,3,18,-3,52,0
CC(=O)Nc1ccc(S(=O)(=O)NCC(=O)OCC(=O)N2CCN(c3ccccc3)CC2)cc1,12,7,-1,0,0,-2,nt,nt,nt,nt
COc1cccc(-c2nc(C(=O)NCC3CCCO3)cc3c2[nH]c2ccccc23)c1 (stereo not drawn),1,18,-6,-27,4,8,nt,nt,nt,nt
